# Assay results: ChEMBL document CHEMBL4699659, “Discovery of 4-amino-1H-pyrazolo[3,4-d]pyrimidin derivatives as novel discoidin domain receptor 1 (DDR1) inhibitors” (Bioorg Med Chem, 2021)
# What was measured:
# [1] = molecular target: Epithelial discoidin domain-containing receptor 1 (Homo sapiens, UniProt Q08345); assay: Inhibition of DDR1 (unknown origin) using fluorescein-poly GAT as substrate measured after 1 hr by LANCE ULTRA kinase assay
# [2] = test system: HCT-116; assay: Antiproliferative activity against human HCT-116 cells overexpressing DDR1 assessed as inhibition of cell proliferation at 10 uM measured after 72 hrs by MTT assay relative to control; format: functional
# Summary of the method: (§1)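 Adherent cells seeded at 3000–4000 per well, then given compound at 10 μM in 100 μL medium on day two. After 72 h, MTT added for a further 4–5 h and absorbance read at 570 nm. Percent growth inhibition taken from sample absorbance as a ratio to untreated control.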
# [3] = test system: MDA-MB-231; assay: Antiproliferative activity against human MDA-MB-231 cells overexpressing DDR1 assessed as inhibition of cell proliferation at 10 uM measured after 72 hrs by MTT assay relative to control; format: functional; summary of the method: as §1
# [4] = test system: HCT-116; assay: Antiproliferative activity against human HCT-116 cells overexpressing DDR1 assessed as inhibition of cell proliferation measured after 72 hrs by MTT assay; format: functional, cell-based; conditions: HCT-116, 72 h
# Summary of the method: (§2)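 Adherent cells seeded at 3000–4000 per well and dosed the next day with a dilution series in 100 μL medium. Exposure 72 h, then MTT incubation 4–5 h and absorbance read at 570 nm. Inhibition expressed as sample/control absorbance ratio; IC50 determined only for compounds giving […] inhibition at 10 μM.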
# [5] = test system: MDA-MB-231; assay: Antiproliferative activity against human MDA-MB-231 cells overexpressing DDR1 assessed as inhibition of cell proliferation measured after 72 hrs by MTT assay; format: functional, cell-based; conditions: MDA-MB-231, 72 h; summary of the method: as §2
# Epithelial discoidin domain-containing receptor 1, sequence (Q08345 whole entry, the tested form may be a part): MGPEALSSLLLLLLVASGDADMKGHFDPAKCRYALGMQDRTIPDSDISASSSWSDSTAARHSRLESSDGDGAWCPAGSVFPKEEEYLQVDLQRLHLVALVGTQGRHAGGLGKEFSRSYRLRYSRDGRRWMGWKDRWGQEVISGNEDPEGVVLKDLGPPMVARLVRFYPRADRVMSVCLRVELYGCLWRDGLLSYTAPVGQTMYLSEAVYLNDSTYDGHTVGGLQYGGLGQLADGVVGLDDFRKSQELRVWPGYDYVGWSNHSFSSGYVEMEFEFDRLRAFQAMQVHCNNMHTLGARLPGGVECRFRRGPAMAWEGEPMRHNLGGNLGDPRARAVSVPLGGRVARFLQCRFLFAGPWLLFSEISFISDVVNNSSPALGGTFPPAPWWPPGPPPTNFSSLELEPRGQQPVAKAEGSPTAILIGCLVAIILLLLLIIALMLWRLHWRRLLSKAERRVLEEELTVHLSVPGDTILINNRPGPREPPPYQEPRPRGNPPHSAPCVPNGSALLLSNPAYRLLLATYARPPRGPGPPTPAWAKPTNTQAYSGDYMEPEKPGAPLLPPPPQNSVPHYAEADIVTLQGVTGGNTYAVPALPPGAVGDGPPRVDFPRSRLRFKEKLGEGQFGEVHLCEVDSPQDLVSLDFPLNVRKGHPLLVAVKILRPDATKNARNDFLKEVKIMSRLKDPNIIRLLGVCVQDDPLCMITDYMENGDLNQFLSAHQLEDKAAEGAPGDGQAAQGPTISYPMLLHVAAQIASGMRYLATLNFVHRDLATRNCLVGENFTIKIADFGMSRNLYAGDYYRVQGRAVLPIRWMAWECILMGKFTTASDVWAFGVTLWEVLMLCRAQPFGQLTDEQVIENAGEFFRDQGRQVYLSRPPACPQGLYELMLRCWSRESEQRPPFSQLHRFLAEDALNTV
SMILES,IC50 [1],IC50 [4],IC50 [5],inhibition at 10 µM [2],inhibition at 10 µM [3]
Cc1ccc(NC(=O)c2ccc(CN3CCOCC3)c(Cl)c2)cc1Oc1ccc(-c2n[nH]c3ncnc(N)c23)cc1,2.17 µM,,,58.3%,96.5%
Cc1ccc(NC(=O)c2ccc(CN3CCOCC3)c(F)c2)cc1Oc1ccc(-c2n[nH]c3ncnc(N)c23)cc1,24.4 µM,> 10 µM,,11.1%,93.1%
Cc1ccc(NC(=O)c2ccc(CN3CCC(C)CC3)c(C(F)(F)F)c2)cc1Oc1ccc(-c2n[nH]c3ncnc(N)c23)cc1,2.81 µM,,> 10 µM,73.7%,42.1%
Cc1ccc(C(=O)Nc2ccc(CN3CCN(C)CC3)c(C(F)(F)F)c2)cc1C#Cc1cnc2ccnn2c1,0.005 µM,,,,
Cc1ccc(NC(=O)c2ccc(CN3CCN(C)CC3)c(F)c2)cc1Oc1ccc(-c2n[nH]c3ncnc(N)c23)cc1,,,,73.2%,92.1%
CN1CCN(Cc2ccc(C(=O)Nc3cccc(Oc4ccc(-c5n[nH]c6ncnc(N)c56)cc4)c3)cc2C(F)(F)F)CC1,0.044 µM,5.96 µM,4.29 µM,99.8%,98.2%
Cc1ccc(NC(=O)c2ccc(CN3CCCCC3)c(C(F)(F)F)c2)cc1Oc1ccc(-c2n[nH]c3ncnc(N)c23)cc1,0.975 µM,> 10 µM,> 10 µM,36.9%,29.6%
Cc1ccc(NC(=O)c2ccc(CN3CCN(C)CC3)c(I)c2)cc1Oc1ccc(-c2n[nH]c3ncnc(N)c23)cc1,0.131 µM,4.51 µM,3.21 µM,99.7%,98.9%
Cc1ccc(NC(=O)c2ccc(CN3CCOCC3)c(C(F)(F)F)c2)cc1Oc1ccc(-c2n[nH]c3ncnc(N)c23)cc1,0.416 µM,> 10 µM,,20.5%,71.3%
CCN1CCN(Cc2ccc(C(=O)Nc3ccc(C)c(Oc4ccc(-c5n[nH]c6ncnc(N)c56)cc4)c3)cc2C(F)(F)F)CC1,0.07 µM,5.48 µM,3.85 µM,99.7%,99.3%
Cc1cn(-c2cc(NC(=O)c3ccc(C)c(Nc4nccc(-c5cccnc5)n4)c3)cc(C(F)(F)F)c2)cn1 [NILOTINIB],,5.75 µM,7.31 µM,88.1%,93.6%
Cc1ccc(NC(=O)c2ccc(CN3CCN(C)CC3)c(C(F)(F)F)c2)cc1Oc1ccc(-c2n[nH]c3ncnc(N)c23)cc1,0.044 µM,4 µM,3.36 µM,100%,97.9%
Cc1ccc(NC(=O)c2ccc(CN3CCOCC3)c(Br)c2)cc1Oc1ccc(-c2n[nH]c3ncnc(N)c23)cc1,2.47 µM,> 10 µM,,35%,81.3%
Cc1ccc(NC(=O)c2ccc(CN3CCCC3)c(C(F)(F)F)c2)cc1Oc1ccc(-c2n[nH]c3ncnc(N)c23)cc1,1.19 µM,> 10 µM,,34.9%,98.5%

# Now from value to compound, other results behind:
IC50 [1],IC50 [4],IC50 [5],SMILES,inhibition at 10 µM [2],inhibition at 10 µM [3]
2.69 µM,> 10 µM,,Cc1ccc(NC(=O)c2ccc(CN3CCN(C)CC3)cc2)cc1Oc1ccc(-c2n[nH]c3ncnc(N)c23)cc1,26.7%,94.5%
,2 µM,2.68 µM,Cc1ccc(NC(=O)c2ccc(CN3CCCCC3)cc2)cc1Oc1ccc(-c2n[nH]c3ncnc(N)c23)cc1,99.6%,98.7%
1.21 µM,4.47 µM,,Cc1ccc(NC(=O)c2cccc(CN3CCN(C)CC3)c2)cc1Oc1ccc(-c2n[nH]c3ncnc(N)c23)cc1,99.8%,99.3%
,3.04 µM,,Cc1ccc(NC(=O)c2ccc(CN3CCCC3)cc2)cc1Oc1ccc(-c2n[nH]c3ncnc(N)c23)cc1,100%,98.8%
,> 10 µM,,CCN1CCN(Cc2ccc(C(=O)Nc3ccc(C)c(Oc4ccc(-c5n[nH]c6ncnc(N)c56)cc4)c3)cc2)CC1,33.6%,88.7%
,6.56 µM,,Cc1ccc(NC(=O)c2ccc(CN3CCN(C)CC3)c(Br)c2)cc1Oc1ccc(-c2n[nH]c3ncnc(N)c23)cc1,99.5%,100%
,2.91 µM,3.83 µM,Cc1ccc(NC(=O)c2ccc(CN3CCN(C)CC3)c(Cl)c2)cc1Oc1ccc(-c2n[nH]c3ncnc(N)c23)cc1,99.9%,99.2%
,1.37 µM,2.76 µM,Cc1ccc(NC(=O)c2ccc(CN3CCC(C)CC3)cc2)cc1Oc1ccc(-c2n[nH]c3ncnc(N)c23)cc1,99.9%,97.4%
,4.89 µM,3.53 µM,Cc1ccc(NC(=O)c2ccc(CN3CCOCC3)cc2)cc1Oc1ccc(-c2n[nH]c3ncnc(N)c23)cc1,97.2%,99%
